According to the RNAGym collection of RNA variant scans (doi:10.1126/science.aae0568):
This sample holds only a part of the variants without activity.

B1: tRNA (parent)
chain: GUUCCGUUGGCGUAAUGGUAACGCGUCUCCCUCCUAAGGAGAAGACUGCGGGUUCGAGUCCCGUACGGAACG

Variants of: B1
Assay: yeast fitness relative to wild type (ratio to wild type); higher = fitter; tRNA-Arg(CCU), competitive growth, 37 C, YPD
Summary of the method: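 The tRNA-Arg(CCU) gene variants were made by chemical synthesis with a 3% per-site mutation rate at 69 sites and inserted at the native genomic locus of Saccharomyces cerevisiae. After pooling, the strains were competed in YPD at 37°C for 24 hours in six parallel replicates. Gene amplicons from the start population and each end population were read by 100-nucleotide paired-end sequencing, and Darwinian fitness relative to wild type was taken from genotype frequency changes. Genotypes needed ≥ 100 starting reads, and estimates < 0.5 were set to 0.5.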

| Variant | yeast fitness |
| --- | --- |
| C11U C27U C31A U35C C60G A70C | ≤ 0.5 |
| C11U C29A A57U C62U | ≤ 0.5 |
| C11U A21C C27G G39C C66U | ≤ 0.5 |
| C11U A42U C60A A65U | 0.553 |
| C11U A36G C60G A70C | ≤ 0.5 |
| C11U C34G A40C A43G G51C | ≤ 0.5 |
| C11U A45C A70U | 0.582 |
| C11U C29U G50A C66A | ≤ 0.5 |
| C11U A21U A45U | 1.15 |
| C11U A37U C49G | ≤ 0.5 |
| C11U C24U C34G | ≤ 0.5 |
| C11U C30U C55G | 0.541 |
| C11U C29A C31G | ≤ 0.5 |
| C11U C30G G56C | ≤ 0.5 |
| C11U C31A A42G | 0.525 |
| C11U C22U A57U A70C | ≤ 0.5 |
| C11U C29A A57U C62U A70U | ≤ 0.5 |
| C11U A20U G44A C46A G52A C66U | ≤ 0.5 |
| C11U C31U A42C G44A A45U | ≤ 0.5 |
| C11U A42C A65G | 0.658 |
| C11U C31G C33U A37C A65U | ≤ 0.5 |
| C11U A45G C46G U47A C62G A65C | 0.533 |
| C11U A57G A69U | 0.718 |
| C11U C30A A65C | 0.685 |

| Variant | yeast fitness |
| --- | --- |
| C11U A40U A69C | 0.646 |
| C11U A20U C60U | ≤ 0.5 |
| C11U A36U G48C U54C | ≤ 0.5 |
| C11U A37G U54A U59G | ≤ 0.5 |
| C11U C34A C46U | ≤ 0.5 |
| C11U A21C G67A | 0.597 |
| C11U C31U U47C | 0.78 |
| C11U A40U C55U G68A | ≤ 0.5 |
| C11U A69C A70U | 0.814 |
| C11U C33U G68C | 0.527 |
| C11U C27U C31A A42G C49G G51A | ≤ 0.5 |
| C11U C27U C31U A37G A42U G48C C49U | 0.54 |
| C11U C24G C62G | ≤ 0.5 |
| C11U C34A A70G | 0.581 |
| C11U C34A C61U | ≤ 0.5 |
| C11U C24A C31U C33U A37U G48A G67A | ≤ 0.5 |
| C11U A65U G68C | 0.592 |
| C11U C49G A57C G67U | ≤ 0.5 |
| C11U C29U U47C G67A A70U | ≤ 0.5 |
| C11U C22G G58A C61U | 0.608 |
| C11U C29G C31U C34G A70C | 0.534 |
| C11U A21C U35A A42U C46G | ≤ 0.5 |
| C11U C46U A70G | 0.786 |
| C11U A21C C27U A42G A69C A70G | ≤ 0.5 |

| Variant | yeast fitness |
| --- | --- |
| C11U A43U G63C | 0.558 |
| C11U C31U G41A | 0.714 |
| C11U C29G A37C A42U A57G | ≤ 0.5 |
| C11U A20U C22A U53G | ≤ 0.5 |
| C11U C24U U53A C66U | ≤ 0.5 |
| C11U A21U G50C U64C | 0.597 |
| C11U C30U G41C | ≤ 0.5 |
| C11U C27U G52C C55G | ≤ 0.5 |
| C11U C22G A70U | 0.722 |
| C11U A20U C24U C33G U47A C49U | 0.557 |
| C11U A42G C60G | ≤ 0.5 |
| C11U C31G A45C | ≤ 0.5 |
| C11U C24G C29U G50A G58C G63A C66U | ≤ 0.5 |
| C11U A45U A65C | 0.733 |
| C11U A21C A42G A69C A70G | 0.563 |
| C11U C27A C46A A70U | ≤ 0.5 |
| C11U A42U G67C | 0.536 |
| C11U A21U G41A C61A | ≤ 0.5 |
| C11U A37G G52C A70U | ≤ 0.5 |
| C11U C34G G38C C61U | ≤ 0.5 |
| C11U A43U C62A | 0.605 |
| C11U C27U C29A C33G C66A | ≤ 0.5 |
| C11U C29G C31U A57U | ≤ 0.5 |
| C11U C34U A43G | ≤ 0.5 |

| Variant | yeast fitness |
| --- | --- |
| C11U A21U C61A A70U | ≤ 0.5 |
| C11U C31U A37U A70U | ≤ 0.5 |
| C11U C22G A40C G41A U47A U53C G67C | ≤ 0.5 |
| C11U A21U C22U | 0.673 |
| C11U A21G A43C | 0.649 |
| C11U C24U C34U C61U | ≤ 0.5 |
| C11U C22G C62U A70C | ≤ 0.5 |
| C11U C34G U47G | ≤ 0.5 |
| C11U C34U G48A G67U | ≤ 0.5 |
| C11U A21C A36C A70U | ≤ 0.5 |
| C11U C34A G41C A42G | ≤ 0.5 |
| C11U A21G C24A | 0.529 |
| C11U C24G A45C C60A G68U | ≤ 0.5 |
| C11U A45U A69C | 0.874 |
| C11U A45U A69U | 0.915 |
| C11U C22G C33U | ≤ 0.5 |
| C11U C31G A57U G67U | ≤ 0.5 |
| C11U A57G U59C G67A | ≤ 0.5 |
| C11U A69U | 0.949 |
| C11U C34U G38A G44C C66U | ≤ 0.5 |
| C11U A20U C24U C29A A70G | ≤ 0.5 |
| C11U C29U G48A | 0.621 |
| C11U C27G C29G C49U G63C | ≤ 0.5 |
| C11U C46U G56C A69U | ≤ 0.5 |

| Variant | yeast fitness |
| --- | --- |
| C11U A20G C34G A40C G51C | ≤ 0.5 |
| C11U C46U G67C | 0.608 |
| C11U A65U A70G | 0.696 |
| C11U C27U A45C A57C | ≤ 0.5 |
| C11U C27U | 0.906 |
| C11U C27G | 0.703 |
| C11U A42G G48A | 0.678 |
| C11U A20G C24G G63C | ≤ 0.5 |
| C11U C22U G44C C62U | ≤ 0.5 |
| C11U C22U G67A | 0.586 |
| C11U C49U G56C C62U | ≤ 0.5 |
| C11U A20G C24G | 0.506 |
| C11U A45U A57C G58A | 0.61 |
| C11U C30G A40U U54A | ≤ 0.5 |
| C11U A43U A70G | 0.738 |
| C11U C31A G51C | 0.532 |
| C11U C49U | 0.976 |
| C11U C49A | 0.724 |
| C11U A20U G38A G51A U54A | 0.527 |
| C11U A36G A45C | 0.807 |
| C11U C30G A40U A45U C55G | 0.604 |
| C11U C30U | 0.748 |
| C11U C29A | 0.824 |
| C11U A36G | 0.822 |

| Variant | yeast fitness |
| --- | --- |
| C11U C27A G51C G56C | ≤ 0.5 |
| C11U C31G A37U G51C G58A | ≤ 0.5 |
| C11U A40U G50C G58C U59A | 0.564 |
| C11U C24G C27G | ≤ 0.5 |
| C11U C29U G67A A70U | 0.578 |
| C11U A57C C60U G67C | 0.589 |
| C11U A36U G48C | 0.632 |
| C11U C31U G58C | 0.643 |
| C11U C22U | 0.855 |
| C11U C22G | 0.875 |
| C11U A45G G58A A65G | 1.11 |
| C11U C22U A40C | 0.558 |
| C11U C30U A65U C66G | 0.585 |
| C11U C22U G48C U54G C55U | ≤ 0.5 |
| C11U C24G G63C G67A | 0.568 |
| C11U A21U U54A A70G | ≤ 0.5 |
| C11U C34A A36C G67C | ≤ 0.5 |
| C11U A21C C27G G39C | 0.544 |
| C11U A65U C66A | ≤ 0.5 |
| C11U C34A A57G | 0.548 |
| C11U A45C G51A | 0.611 |
| C11U C27A G48A U53A C61U | ≤ 0.5 |
| C11U C31G C46G C66U | 0.564 |
| C11U C31G C49G C62U G67C | ≤ 0.5 |

| Variant | yeast fitness |
| --- | --- |
| C11U C46U C49U G67C | ≤ 0.5 |
| C11U C27A G50A A69U | ≤ 0.5 |
| C11U A40G A43C G56A | 0.578 |
| C11U A42G C46G G56C A65C | ≤ 0.5 |
| C11U C31U C60A | ≤ 0.5 |
| C11U A20U A65C | ≤ 0.5 |
| C11U C24G A42G | ≤ 0.5 |
| C11U C22U A57U | 0.512 |
| C11U C31G C55U C61U A65G | ≤ 0.5 |
| C11U A40G G67C A69U | 0.574 |
| C11U C24U C49A C62A | ≤ 0.5 |
| C11U A20U C30A G38A G51A U54A | ≤ 0.5 |
| C11U C24U A45G C46G C55G | ≤ 0.5 |
| C11U C34A A36C | ≤ 0.5 |
| C11U A42C G48A | 0.566 |
| C11U A36U A37C A42U G63C | ≤ 0.5 |
| C11U A36C A65C C66U | 0.558 |
| C11U C22U C24U | 0.56 |
| C11U A37C | 0.724 |
| C11U A37U | 0.808 |
| C11U C27G C55U C66A | ≤ 0.5 |
| C11U A20U G39A | ≤ 0.5 |
| C11U C22G A69C | 0.653 |
